Source: ChEMBL document CHEMBL1128670, “Hypoxia-selective antitumor agents. 11. Chlorambucil N-oxide: a reappraisal of its synthesis, stability, and selective toxicity for hypoxic cells” (J Med Chem, 1995)

Columns and labels:
[1] = test system: CHO-AA8; assay: Growth inhibition activity was measured in repair proficient AA8 cells under aerobic conditions (4 hours drug exposure); format: functional, cell-based; details: Cricetulus griseus, CHO-AA8, 4 h
[2] = test system: UV4; assay: Growth inhibition activity was measured in repair deficient UV4 cells under aerobic conditions (4 hours drug exposure); format: functional, cell-based; details: Cricetulus griseus, UV4, 4 h
[3] = test system: CHO-AA8; assay: Activity to reduce the surviving fraction to 10% (CT10) was used as an inverse measure of cytotoxic potency in aerobic conditions; format: functional, Cricetulus griseus
Method in brief: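 Clonogenic survival assay in magnetically stirred 10 mL suspensions of late-log AA8 cells (10⁶/mL) under continuous gassing with 5% CO₂ in air. Samples were removed periodically during drug exposure. CT₁₀ is the concentration × time giving 10% surviving fraction, used as an inverse measure of cytotoxicity.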

[4] = Ratio of activities reducing surviving fraction to 10% (T10) under aerobic vs hypoxic conditions; format: functional
Method in brief: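 Late-log AA8 cells (10⁶/mL) in stirred 10 mL suspensions were gassed continuously with 5% CO₂ in air or in N₂, with periodic sampling for clonogenic survival. The time to 10% survival (T₁₀) was found under each gas at the same drug concentration. The value is the mean of air/N₂ T₁₀ ratios; errors are ranges (two determinations) or standard errors.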

Row | SMILES | IC50 [1] [µM] | IC50 [2] [µM] | CT10 [3] [µM·h] | Ratio [4]
1 | O=C(O)CCCc1ccc(N(CCCl)OCCCl)cc1 | 456 | 176 | >2400 | 
2 | O=C(O)CCCc1ccc(NCCCl)cc1 | > 250 | 90 | 2080 | 1.26
3 | O=C(O)CCCc1ccc(N(CCCl)CCCl)cc1 [CHLORAMBUCIL] | 38 | 1.2 | 85.2 | 1.28
